What was measured:
[1] = test system: human lung cancer A549 cells; test: MTT cytotoxicity screening on human lung cancer cells; format: cell-based; conditions: for IC50: Homo sapiens, A549, 72 h, read-out: A549 IC50; for SI (selectivity index): ratio of IC50 values against Wi-38 and A549 cells
How it was run: (§1)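 A549 and Wi-38 cells, sourced from the National Cancer Institute (Cairo), grown in RPMI-1640 with L-glutamine, 10% FBS and 1% penicillin-streptomycin at 37 °C, 5% CO2. Seeded in triplicate at 5 × 10^4 cells, then exposed next day to test compound at 0.01, 0.1, 1, 10 and 100 µM. Viability measured by MTT relative to untreated control, and IC50 computed.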

[2] = test system: normal human lung fibroblasts (Wi-38); test: MTT cytotoxicity screening on normal human lung fibroblasts; format: cell-based; conditions: WI-38, 72 h, read-out: Wi-38 EC50
How it was run: as §1

CDK2 = CDK2 (Homo sapiens, UniProt P24941); test: In vitro CDK2 inhibition, CDK2 luminescence kinase assay kit; format: biochemical

| SMILES | IC50 [1] | SI (selectivity index) [1] | EC50 [2] | % inhibition ± SD at [10 μM] of CDK2 (CDK2; 10 μM) | IC50 (CDK2; CDK2 IC50, serial dilutions 0.01–10 μM, mean ± SD of three replicates) | inhibition at 10 µM (CDK2; read-out: % inhibition ± SD at [10 μM] of CDK2, 10 μM) |
| --- | --- | --- | --- | --- | --- | --- |
| O=C(c1nc2ccccc2[nH]1)[C@H]1[C@H](c2ccco2)[C@H]2CCCN2[C@@]12c1ccccc1-c1nc3ccccc3nc12 [Compound 4a, (1H-Benzo[d]imidazol-2-yl)((1'S,2'S,7a’R,11R)-1'-(furan-2-yl)-1',2',5',6',7',7a’-hexahydrospiro[indeno[1,2-b]quinoxaline-11,3'-pyrrolizin]-2'-yl)methanone] | 82 ± 2 nM | 7.402 | 607 ± 50 nM | – | – | – |
| O=C(c1nc2ccccc2[nH]1)[C@H]1[C@H](c2ccc(Cl)cc2Cl)[C@H]2CCCN2[C@@]12c1ccccc1-c1nc3ccccc3nc12 [Compound 4b, (1H-Benzo[d]imidazol-2-yl)((1'R,2'S,7a’R,11R)-1'-(2,4-dichlorophenyl)-1',2',5',6',7',7a’-hexahydrospiro[indeno[1,2-b]quinoxaline-11,3'-pyrrolizin]-2'-yl)methanone] | 225 ± 5 nM | 3.942 | 887 ± 11 nM | – | – | – |
| O=C(c1nc2ccccc2[nH]1)[C@H]1[C@H](c2ccc(F)cc2)[C@H]2CCCN2[C@@]12c1ccccc1-c1nc3ccccc3nc12 [Compound 4c, (1H-Benzo[d]imidazol-2-yl)((1'R,2'S,7a’R,11R)-1'-(4-fluorophenyl)-1',2',5',6',7',7a’-hexahydrospiro[indeno[1,2-b]quinoxaline-11,3'-pyrrolizin]-2'-yl)methanone] | 206 ± 9 nM | 1.053 | 217 ± 7 nM | – | – | – |
| O=C(c1nc2ccccc2[nH]1)[C@H]1[C@H](c2ccc(Br)cc2)[C@H]2CCCN2[C@@]12c1ccccc1-c1nc3ccccc3nc12 [Compound 4d, (1H-Benzo[d]imidazol-2-yl)((1'R,2'S,7a’R,11R)-1'-(4-bromophenyl)-1',2',5',6',7',7a’-hexahydrospiro[indeno[1,2-b]quinoxaline-11,3'-pyrrolizin]-2'-yl)methanone] | 135 ± 2 nM | 1.303 | 176 ± 2 nM | – | – | – |
| O=C(c1nc2ccccc2[nH]1)[C@H]1[C@H](c2cccc(F)c2)[C@H]2CCCN2[C@@]12c1ccccc1-c1nc3ccccc3nc12 [Compound 4e, (1H-Benzo[d]imidazol-2-yl)((1'R,2'S,7a’R,11R)-1'-(3-fluorophenyl)-1',2',5',6',7',7a’-hexahydrospiro[indeno[1,2-b]quinoxaline-11,3'-pyrrolizin]-2'-yl)methanone] | 321 ± 5 nM | 3.429 | 1100 ± 205 nM | – | – | – |
| O=C(c1nc2ccccc2[nH]1)[C@H]1[C@H](c2cccs2)[C@H]2CCCN2[C@@]12c1ccccc1-c1nc3ccccc3nc12 [Compound 4g, (1H-Benzo[d]imidazol-2-yl)((1'S,2'S,7a’R,11R)-1'-(thiophen-2-yl)-1',2',5',6',7',7a’-hexahydrospiro[indeno[1,2-b]quinoxaline-11,3'-pyrrolizin]-2'-yl)methanone] | 182 ± 4 nM | 1.384 | 252 ± 1 nM | – | – | – |
| O=C(c1nc2ccccc2[nH]1)[C@H]1[C@H](c2ccccc2)[C@H]2CCCN2[C@@]12c1ccccc1-c1nc3ccccc3nc12 [Compound 4h, (1H-Benzo[d]imidazol-2-yl)((1'R,2'S,7a’R,11R)-1'-phenyl-1',2',5',6',7',7a’-hexahydrospiro[indeno[1,2-b]quinoxaline-11,3'-pyrrolizin]-2'-yl)methanone] | 177 ± 3 nM | 1.090 | 193 ± 10 nM | – | – | – |
| O=c1[nH]cc(F)c(=O)[nH]1 [Compound 5-Fu, 5-fluorouracil, reference compound] | 3780 ± 520 nM | 1.107 | 4190 ± 168 nM | – | – | – |
| O=C(c1nc2ccccc2[nH]1)[C@H]1[C@H](c2ccco2)C2CC3CCCCC3N2[C@@]12c1ccccc1-c1nc3ccccc3nc12 (stereo partly drawn) [Compound 6a, (1H-Benzo[d]imidazol-2-yl)((1'S,2'S,11R)-1'-(furan-2-yl)-1',2',4a’,5',6',7',8',8a’,9',9a’-decahydrospiro[indeno[1,2-b]quinoxaline-11,3'-pyrrolo[1,2-a]indol]-2'-yl)methanone] | 98 ± 6 nM | 1.142 | 112 ± 1 nM | – | – | – |
| O=C(c1nc2ccccc2[nH]1)[C@H]1[C@H](c2ccc(Cl)cc2Cl)C2CC3CCCCC3N2[C@@]12c1ccccc1-c1nc3ccccc3nc12 (stereo partly drawn) [Compound 6b, (1H-Benzo[d]imidazol-2-yl)((1'R,2'S,11R)-1'-(2,4-dichlorophenyl)-1',2',4a’,5',6',7',8',8a’,9',9a’-decahydrospiro[indeno[1,2-b]quinoxaline-11,3'-pyrrolo[1,2-a]indol]-2'-yl)methanone] | 54 ± 8 nM | 6.648 | 359 ± 8 nM | 70.72 ± 2.8% | 177 nM | 70.7% |
| O=C(c1nc2ccccc2[nH]1)[C@H]1[C@H](c2ccc(F)cc2)C2CC3CCCCC3N2[C@@]12c1ccccc1-c1nc3ccccc3nc12 (stereo partly drawn) [Compound 6c, (1H-Benzo[d]imidazol-2-yl)((1'R,2'S,11R)-1'-(4-fluorophenyl)-1',2',4a’,5',6',7',8',8a’,9',9a’-decahydrospiro[indeno[1,2-b]quinoxaline-11,3'-pyrrolo[1,2-a]indol]-2'-yl)methanone] | 139 ± 3 nM | 1.208 | 168 ± 19 nM | – | – | – |
| O=C(c1nc2ccccc2[nH]1)[C@H]1[C@H](c2ccc(Br)cc2)C2CC3CCCCC3N2[C@@]12c1ccccc1-c1nc3ccccc3nc12 (stereo partly drawn) [Compound 6d, (1H-Benzo[d]imidazol-2-yl)((1'R,2'S,11R)-1'-(4-bromophenyl)-1',2',4a’,5',6',7',8',8a’,9',9a’-decahydrospiro[indeno[1,2-b]quinoxaline-11,3'-pyrrolo[1,2-a]indol]-2'-yl)methanone] | 87 ± 3 nM | 0.885 | 77 ± 1 nM | – | – | – |
| O=C(c1nc2ccccc2[nH]1)[C@H]1[C@H](c2cccc(F)c2)C2CC3CCCCC3N2[C@@]12c1ccccc1-c1nc3ccccc3nc12 (stereo partly drawn) [Compound 6e, (1H-Benzo[d]imidazol-2-yl)((1'R,2'S,11R)-1'-(3-fluorophenyl)-1',2',4a’,5',6',7',8',8a’,9',9a’-decahydrospiro[indeno[1,2-b]quinoxaline-11,3'-pyrrolo[1,2-a]indol]-2'-yl)methanone] | 137 ± 16 nM | 0.832 | 114 ± 3 nM | – | – | – |
| COc1ccc([C@@H]2C3CC4CCCCC4N3[C@@]3(c4ccccc4-c4nc5ccccc5nc43)[C@H]2C(=O)c2nc3ccccc3[nH]2)cc1 (stereo partly drawn) [Compound 6f, (1H-Benzo[d]imidazol-2-yl)((1'R,2'S,11R)-1'-(4-methoxyphenyl)-1',2',4a’,5',6',7',8',8a’,9',9a’-decahydrospiro[indeno[1,2-b]quinoxaline-11,3'-pyrrolo[1,2-a]indol]-2'-yl)methanone] | 107 ± 2 nM | 5.130 | 549 ± 10 nM | – | – | – |
| O=C(c1nc2ccccc2[nH]1)[C@H]1[C@H](c2cccs2)C2CC3CCCCC3N2[C@@]12c1ccccc1-c1nc3ccccc3nc12 (stereo partly drawn) [Compound 6g, (1H-Benzo[d]imidazol-2-yl)((1'S,2'S,11R)-1'-(thiophen-2-yl)-1',2',4a’,5',6',7',8',8a’,9',9a’-decahydrospiro[indeno[1,2-b]quinoxaline-11,3'-pyrrolo[1,2-a]indol]-2'-yl)methanone] | 84 ± 4 nM | 1.952 | 164 ± 60 nM | – | – | – |
| O=C(c1nc2ccccc2[nH]1)[C@H]1[C@H](c2ccccc2)C2CC3CCCCC3N2[C@@]12c1ccccc1-c1nc3ccccc3nc12 (stereo partly drawn) [Compound 6h, (1H-Benzo[d]imidazol-2-yl)((1'R,2'S,11R)-1'-phenyl-1',2',4a’,5',6',7',8',8a’,9',9a’-decahydrospiro[indeno[1,2-b]quinoxaline-11,3'-pyrrolo[1,2-a]indol]-2'-yl)methanone] | 202 ± 6 nM | 0.856 | 173 ± 1 nM | – | – | – |
